From ChEMBL document CHEMBL4406904, “Design, synthesis and biological activity of a novel ethylenediamine derivatives as H1 receptor antagonists” (Bioorg Med Chem, 2019)
Activity calls are given as the source filed them. The calls are words filed in the database; no cut-off is given here.

How the values were obtained:
RBL-2H3 [1] = test: Antiallergic activity in rat RBL2H3 cells assessed as inhibition of C48/80-induced mast cell degranulation preincubated with compound for 30 mins and then treated with C48/80 for 1 hr by neutral red dye based method; type: functional
Procedure, shortened: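 RBL-2H3 cells seeded at 3×10⁵/mL and left overnight at 37 °C, 5% CO₂ to adhere. Medium discarded and cells stained with 0.5% neutral red for 3 min. Degranulated cells counted per 100 mast cells. IC50 taken as the concentration giving half-maximal degranulation. DMSO blank.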

RBL-2H3 [2] = test: Antiallergic activity in rat RBL2H3 cells assessed as inhibition of C48/80-induced histamine release preincubated with compound for 30 mins followed by C48/80 stimulation for 1 hr; type: functional, cell-based
Procedure, shortened: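 RBL-2H3 cells seeded at 3×10⁵/mL and adhered overnight at 37 °C, 5% CO₂. Histamine in the supernatant derivatized with o-phthalaldehyde after HCl/NaOH addition. IC50 is the concentration halving histamine release. DMSO blank.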

RBL-2H3 [3] = test: Antiallergic activity in IgE/Ag-stimulated rat RBL2H3 cells assessed as inhibition of HSA-induced beta-hexosaminidase release preincubated with compound for 30 mins and then stimulated with HSA for 15 mins followed by incubation with P-nitrophenyl-N-acetyl-beta-D-glucosaminide for 2 hrs; type: functional, cell-based
Procedure, shortened: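 RBL-2H3 cells (3×10⁵/mL) sensitized overnight with anti-DNP IgE at 150 ng·mL⁻¹, then washed twice in PIPES buffer pH 7.0 with glucose and 0.2% BSA. Compound applied for 30 min at 37 °C, then DNP-HSA 20 ng·mL⁻¹ for 15 min; stopped on ice. Supernatant incubated with p-nitrophenyl-N-acetyl-β-D-glucosaminide in citrate pH 4.6 for 2 h at 37 °C. Stopped with carbonate pH 10.2; A405 read. IC50 derived.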

[4] = target: Histamine H1 receptor (Homo sapiens) (UniProt P35367); test: Binding affinity to H1 receptor (unknown origin) at 0.10 umol/L
Cavia porcellus [5] = test: In vivo antiallergic activity in histamine-induced bronchospasm guinea pig model assessed as duration of convulsions at 20 mg/kg, po by Van Arman method; type: functional
Procedure, shortened: (§1)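 Male guinea pigs (220–260 g), fasted 24 h with water, six per group. Compound given orally at 20 mg·kg⁻¹ in 1% CMC-Na. Animals then exposed in a closed cage to aerosolized 0.3% histamine chloride (5 mL). Convulsion (preconvulsion) time recorded; stable beyond 10 min counted as protected. Protection % derived from mean time versus control.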

Cavia porcellus [6] = test: In vivo antiallergic activity in guinea pig assessed as protection against histamine-induced bronchospasm at 20 mg/kg, po by Van Arman method relative to control; type: functional; procedure, shortened: as §1
[7] = Acute toxicity in ip dosed histamine-induced bronchospasm guinea pig model; type: organism-based, Cavia porcellus; conditions: in vivo
Mus musculus = test: Antiallergic activity in mouse assessed as inhibition of histamine-induced increase in capillary permeability by measuring Evans blue dye concentration at 20 mg/kg administered via gavage for 1 week followed by Evans blue dye injection immediately after subcutaneous histamine injection and measured after 15 mins by UV spectrophotometric analysis; type: functional
Procedure, shortened: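 Mice (20–22 g), 10 per group, half male and half female. Compound suspension gavaged at 20 mg·kg⁻¹ for one week; model group given 0.5% CMC-Na. Backs depilated with 8% sodium sulfide the day before. Histamine phosphate 0.1% (50 μL) injected subcutaneously, with 0.5% Evans blue (25 mg·kg⁻¹) given i.v. via tail vein. Killed after 15 min. Stained skin extracted in acetone–saline for 48 h, centrifuged, OD read at 610 nm.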

[8] = Lipid/water partition co-efficient, log P of the compound; type: physicochemical
[9] = Dissociation constant, pKa of the compound; type: physicochemical
Cavia porcellus [10] = test: In vivo antiallergic activity in histamine-induced bronchospasm guinea pig model assessed as duration of convulsions at 20 mg/kg by Van Arman method
Cavia porcellus [11] = test: In vivo antiallergic activity in guinea pig assessed as protection against histamine-induced bronchospasm at 20 mg/kg by Van Arman method relative to control

Chain of Histamine H1 receptor (Homo sapiens) (P35367 whole entry): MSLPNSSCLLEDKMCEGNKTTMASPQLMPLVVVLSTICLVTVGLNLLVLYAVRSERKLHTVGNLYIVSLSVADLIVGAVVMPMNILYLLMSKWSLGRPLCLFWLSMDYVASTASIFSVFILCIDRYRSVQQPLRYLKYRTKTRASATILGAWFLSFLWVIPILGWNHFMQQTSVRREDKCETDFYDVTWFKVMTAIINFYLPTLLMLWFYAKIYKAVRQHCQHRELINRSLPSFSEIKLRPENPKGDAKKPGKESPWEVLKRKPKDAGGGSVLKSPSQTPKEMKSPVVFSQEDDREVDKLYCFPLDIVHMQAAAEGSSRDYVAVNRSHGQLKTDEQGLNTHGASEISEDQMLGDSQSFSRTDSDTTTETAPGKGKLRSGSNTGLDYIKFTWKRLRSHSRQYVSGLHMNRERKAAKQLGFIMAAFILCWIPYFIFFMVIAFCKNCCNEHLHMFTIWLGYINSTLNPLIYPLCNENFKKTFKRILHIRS

IC50 (RBL-2H3 [2])	IC50 (RBL-2H3 [3])	logP [8]	pKa [9]	Structure (SMILES)	IC50 (RBL-2H3 [1])	Activity [4]	Time (Cavia porcellus [5])	Activity (Cavia porcellus [6])	LD50 [7]	Activity (Mus musculus)	Time (Cavia porcellus [10])	Activity (Cavia porcellus [11])
243 nM	411 nM	3.9	9.7	COc1ccc(CN(CCN(C)C)c2ccccc2)cc1	143 nM	–	–	–	–	–	–	–
2110 nM	4090 nM	2.56	9.4	COc1ccc(CN(CCN(C)C)c2ccc(N)cn2)cc1	1340 nM	–	–	–	–	–	–	–
289 nM	561 nM	4.68	9.7	COc1ccc(CCN(CCN(C)C)c2ccc(C)cc2)cc1	153 nM	–	–	–	–	–	–	–
92.6 nM	132 nM	3.32	9.7	COc1ccc(CN(CCN(C)C)c2ccccn2)cc1 [PYRILAMINE]	81.5 nM	–	–	–	–	–	–	–
53.6 nM	121 nM	–	–	CN(C)CCC(c1ccc(Cl)cc1)c1ccccn1 (centres undefined) [CHLORPHENIRAMINE]	31.8 nM	–	–	–	–	56.13 mg/L	367.16 s	73.43%
141 nM	261 nM	4.78	9.5	COc1ccc(CCN(CCN(C)C)c2ccc(Cl)cc2)cc1	89.2 nM	–	–	–	–	–	–	–
1910 nM	4010 nM	2.79	9.6	COc1ccc(CCN(CCN(C)C)c2ccc(N)cn2)cc1	1210 nM	–	–	–	–	–	–	–
159 nM	319 nM	3.59	9.5	COc1ccc(CCN(CCN(C)C)c2ccccn2)cc1	129 nM	–	–	–	–	–	–	–
81.9 nM	156 nM	–	–	COc1ccc(CCN2CCC(Nc3nc4ccccc4n3Cc3ccc(F)cc3)CC2)cc1 [ASTEMIZOLE]	53.3 nM	–	–	–	–	–	–	–
102 nM	211 nM	4.06	9.5	COc1ccc(CCN(CCN(C)C)c2ccc(C)cn2)cc1	83.9 nM	–	–	–	–	–	–	–
516 nM	1030 nM	4.21	9.6	COc1ccc(CCN(CCN(C)C)c2ccccc2)cc1	306 nM	–	–	–	–	–	–	–
4010 nM	7960 nM	3.43	9.8	COc1ccc(CCN(CCN(C)C)c2ccc(N)cc2)cc1	2230 nM	–	–	–	–	–	–	–
4060 nM	8010 nM	3.13	9.8	COc1ccc(CN(CCN(C)C)c2ccc(N)cc2)cc1	2310 nM	–	–	–	–	–	–	–

Structure (SMILES)	IC50 (RBL-2H3 [2])	IC50 (RBL-2H3 [3])	logP [8]	pKa [9]	IC50 (RBL-2H3 [1])	Activity [4]	Time (Cavia porcellus [5])	Activity (Cavia porcellus [6])	LD50 [7]	Activity (Mus musculus)	Time (Cavia porcellus [10])	Activity (Cavia porcellus [11])
COc1ccc(CN(CCN(C)C)c2ccc(C)cn2)cc1	48.6 nM	61.2 nM	3.79	9.6	28.9 nM	Active	371.28 s	74.26%	335 mg/kg	62.16 mg/L	–	–
COc1ccc(CCN(CCN(C)C)c2ccc(Cl)cn2)cc1	53.1 nM	72.1 nM	4.16	9.4	45.3 nM	Active	351.1 s	70.22%	335 mg/kg	55.67 mg/L	–	–
COc1ccc(CN(CCN(C)C)c2ccc(Cl)cn2)cc1	19.2 nM	45.5 nM	3.87	9.5	10.6 nM	Active	398.69 s	79.74%	324 mg/kg	71.26 mg/L	–	–
COc1ccc(CN(CCN(C)C)c2ccc(C)cc2)cc1	89.1 nM	141 nM	4.43	9.8	55.3 nM	Active	348.1 s	69.62%	401 mg/kg	53.59 mg/L	–	–
COc1ccc(CN(CCN(C)C)c2ccc(Cl)cc2)cc1	40.2 nM	71.2 nM	4.47	9.6	18.1 nM	Active	376.58 s	75.32%	414 mg/kg	65.34 mg/L	–	–
